# Results as given in ChEMBL document CHEMBL1125578, “Synthesis of a series of nitrothiophenes with basic or electrophilic substituents and evaluation as radiosensitizers and as bioreductively activated cytotoxins” (J Med Chem, 1991).
# Legend:
# [1] = The ratio of C50(AIR) to that of C50(N2).; type: functional
# Outline: (§1)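 V79 cells were tested in an MTT assay, with incubations run under air or under nitrogen. Optical density was taken as proportional to the number of viable cells at the end of incubation. C50 is the concentration lowering optical density by 50% versus controls. The ratio is C50(AIR)/C50(N2).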
# [2] = tested on: V79 cells (Cricetulus griseus); test: In vitro concentration of gamma-radiation to give an enhancement ratio of 1.6 when compared to control V79.
# [3] = tested on: Mus musculus; test: The maximum tolerated dose described as the highest single intraperitoneal dose which did not produce severe or persistent clinical signs or death of the adult non-tumor bearing mice within 24 hours.; type: functional
# Outline: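 Adult non-tumor-bearing mice received escalating single ip doses of compound, dissolved fresh in 0.1 M phosphate-buffered saline, pH 7.4, at 0.02 mL/g body weight.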
# [4] = tested on: V79; test: Reduction of optical density by 50% compared to controls when assay was performed under air in […] V79 Cells.; type: functional, Cricetulus griseus; outline: as §1
# [5] = tested on: V79; test: Reduction of optical density by 50% compared to controls when assay was performed under nitrogen in Hypoxic V79 Cells.; type: functional, Cricetulus griseus; outline: as §1
# [6] = In vivo radiosensitization of KHT tumors in mice by administration at a dose of 0.17 mmol/kg intraperitoneally. The optimum time interval between injection and irradiation of tumor was 60 minutes.; type: ADME, organism-based; conditions: mouse, ip, 1 h
# [7] = In vivo radiosensitization of KHT tumors in mice by administration at a dose of 0.34 mmol/kg intraperitoneally. The optimum time interval between injection and irradiation of tumor was 30 minutes.; type: ADME, organism-based; conditions: mouse, ip, 0.5 h
# [8] = tested on: V79; test: Compound was evaluated for its concentration to reduce the optical density by 50% compared to controls when assay was performed under air in […] V79 Cells; type: functional, Cricetulus griseus; outline: as §1
# [9] = In vivo radiosensitization of KHT tumors in mice by administration at a dose of 0.38 mmol/kg intraperitoneally. The optimum time interval between injection and irradiation of tumor was 60 minutes.; type: ADME, organism-based; conditions: mouse, ip, 1 h
SMILES,Ratio [1],Activity [2],MTD [3],C50 [4],C50 [5],Surviving fraction [6],Surviving fraction [7],C50 [8],Surviving fraction [9]
Cc1sc(C(=O)NCCN2CCCCC2)cc1[N+](=O)[O-].Cl,2.3,0.07 mM,<0.34 mM/kg,1.8 mM,0.8 mM,–,–,–,–
Cc1cc(CC2CO2)sc1[N+](=O)[O-] (stereo unspecified),1.3,0.06 mM,–,0.065 mM,0.045 mM,–,–,–,–
COCC(O)Cn1ccnc1[N+](=O)[O-] (stereo unspecified) [MISONIDAZOLE],–,0.6 mM,4 mM/kg,45 mM,4 mM,–,–,–,–
Cl.O=C(NCCN1CCCCC1)c1ccc([N+](=O)[O-])o1,3,0.01 mM,0.17 mM/kg,0.05 mM,0.016 mM,0.0022,–,–,–
Cc1sc(C(=O)NCCN(C)C)cc1[N+](=O)[O-].Cl,–,0.1 mM,0.34 mM/kg,–,–,–,0.005,–,–
Cc1sc(C(=O)NCCN2CCOCC2)cc1[N+](=O)[O-].Cl,1,1 mM,0.34 mM/kg,2.5 mM,2.5 mM,–,–,–,–
C=CCNC(=O)c1ccc([N+](=O)[O-])s1,2.5,0.08 mM,–,–,0.11 mM,–,–,0.3 mM,–
O=C(/C=C/c1ccc([N+](=O)[O-])s1)NCC1CO1 (stereo unspecified),1,0.05 mM,–,0.08 mM,0.08 mM,–,–,–,–
O=[N+]([O-])c1nccn1CC(O)CN1CC1 (stereo unspecified),67,0.1 mM,0.38 mM/kg,0.3 mM,0.0045 mM,–,–,–,0.00083
O=C(NCC1CO1)c1ccc([N+](=O)[O-])s1 (stereo unspecified),1,0.05 mM,–,0.15 mM,0.15 mM,–,–,–,–
Cc1sc(C(=O)NCCCN2CCCC2)cc1[N+](=O)[O-].Cl,–,0.03 mM,0.24 mM/kg,–,–,–,–,–,–
Br.O=[N+]([O-])c1nccn1CC(O)CNCCBr (stereo unspecified),26,0.1 mM,1 mM/kg,2.3 mM,0.09 mM,–,–,–,–
Cc1sc(C(=O)NCC2CO2)cc1[N+](=O)[O-] (stereo unspecified),0.9,0.2 mM,–,0.35 mM,0.4 mM,–,–,–,–
COC(=O)[C@H](CCCCN)NC(=O)c1cc([N+](=O)[O-])c(C)s1.Cl,1,0.05 mM,0.34 mM/kg,0.35 mM,0.35 mM,–,–,–,–
